# According to PMC9371903 (Nucleic Acids Research, 2022):
# B1: ΔN-SUMO1 (residues 17-97 of human SUMO1) (domain or fragment, UniProt P63165 17-97, looked up)
# chain: KEGEYIKLKVIGQDSSEIHFKVKMTTHLKKLKESYAQRQGVPMNSLRFLFEGQRIADNHTPKELGMEEEDVIEVYQEQTGG
# How the values were obtained:
# [1] = tested on: PML-NBs in IMR90 normal human fibroblasts (control vector or activated RAS); assay: PML-NB formation by anti-PML immunofluorescence; format: cell-based; conditions: 24h treatment, 5 μM pyrithione
# Procedure, shortened: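 IMR90 fibroblasts in pyruvate-free DMEM with 10% FBS and 1% penicillin/streptomycin, transduced with retroviral pBABE control or pBABE-RAS-V12. On day 6, plated on coverslips and treated next day for 24 h with vehicle, 5 μM pyrithione or 1 μM TPEN. Cells fixed in 4% PFA, permeabilised with 0.4% Triton X-100 and 0.1 M glycine, then blocked in 3% BSA. Anti-PML (1/250, overnight, 4°C), Alexa 568 secondary, DAPI. PML-NBs per cell and PML-NBs >1 μm counted.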
# [2] = target: ΔN-SUMO1 (residues 17–97 of human SUMO1) (Homo sapiens, UniProt P63165, C52A); assay: ITC binding to ΔN-SUMO1; conditions: ΔN-SUMO1, 20 mM Tris–HCl pH 7.4, 25°C
# [3] = target: SUMO1 (residues 2–97 of human SUMO1 with a C52A substitution) (Homo sapiens, UniProt P63165, C52A); assay: ITC binding to SUMO1
# [4] = target: UBC9 (residues 2-158 of human UBC9) (human, UniProt P63279 2-158); assay: ITC
# [5] = target: SUMO2 (residues 2-93 of human SUMO2 with a C48A substitution) (human, UniProt P61956 2-93, C48A); assay: ITC
# [6] = target: ΔN-SUMO2 (residues 14-93) (human, UniProt P61956 14-93, C48A); assay: ITC
# Chain of ΔN-SUMO2 (residues 14-93) (P61956 14-93 C48A): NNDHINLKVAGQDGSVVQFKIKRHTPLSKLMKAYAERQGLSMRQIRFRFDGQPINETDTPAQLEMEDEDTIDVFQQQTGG
# Chain of UBC9 (residues 2-158 of human UBC9) (P63279 2-158): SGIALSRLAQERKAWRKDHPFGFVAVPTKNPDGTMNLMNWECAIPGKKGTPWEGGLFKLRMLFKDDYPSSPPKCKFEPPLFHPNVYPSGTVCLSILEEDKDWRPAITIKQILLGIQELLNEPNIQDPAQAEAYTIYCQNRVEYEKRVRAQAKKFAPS
# Chain of SUMO2 (residues 2-93 of human SUMO2 with a C48A substitution) (P61956 2-93 C48A): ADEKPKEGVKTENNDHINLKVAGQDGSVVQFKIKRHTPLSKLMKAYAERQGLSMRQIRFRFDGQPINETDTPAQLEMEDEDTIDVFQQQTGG
molecule,measurement,setting,value
[O-][n+]1ccccc1S [pyrithione],formation of PML-NBs,[1]; Ras-expressing (senescent) IMR90 cells,induces significantly the formation of PML-NBs
same,formation of PML-NBs,[1]; vector-control IMR90 cells,only a marginal increase
UBC9: residues 2–158 of human UBC9; E2 SUMO conjugating enzyme,Kd,[2],73 ± 15 nM
same,Kd,"[3]; ITC, SUMO1, 20 mM Tris–HCl pH 7.4, 25°C",29 ± 11 nM
same,fold stronger binding to SUMO1 in comparison to ΔN-SUMO1,"[3]; ratio of ITC KD values, 20 mM Tris–HCl pH 7.4",roughly 2.5 fold
B1,Kd,[4],73 ± 15 nM
YKTSVATQADPEEIIVLDDDD [Daxx-SIM-2SD (Daxx-SIM with S/D substitutions at positions 737 and 739)],Kd,[5],1000 ± 100 nM
same,Kd,[6],510 ± 110 nM
